Assay outcomes as filed in PubChem BioAssay.
Fh CTSL1 inh: Fasciola hepatica cathepsin L1 inhibitors, primary screen, counter-screen for PFM18AAP inhibitor project, biochemical, QFRET, fluorogenic peptide substrate | recombinant F. hepatica cathepsin L1, Z-Leu-Arg-MCA fluorescence | inhibition, % at 5.96 µM | hit rate 0.49% among 300,000;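 active = inhibition above the mean of all tested compounds plus 3 SD, set per screening campaign, cut at about 17% in these data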;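 note: 0% = plate median of test compound wells and 100% = 1 µM Z-Phe-Ala-diazomethylketone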
PAD4 inh: human PAD4 inhibitors, primary screen, biochemical, fluorescence polarization, 1536-well format; inhibition, % at 6.36 µM; hit rate 0.41% among 330,000; recombinant PAD4, RCA probe fluorescence polarization; Protein-arginine deiminase type-4 (Homo sapiens), Q9UM07;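 active = percent inhibition above a cutoff equal to the mean of all tested compounds plus 3 SD, cut at about 15% in these data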;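 note: 0% = PAD4 with RCA probe and DMSO and 100% = probe without PAD4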
TDP2 inh: human TDP2 enzyme inhibitors, primary screen, biochemical, epi absorbance, recombinant enzyme | Tyrosyl-DNA phosphodiesterase 2 (Homo sapiens), O95551 | T5PNP hydrolysis, p-nitrophenol absorbance 415 nm | inhibition, % at 12.8 µM | hit rate 0.34% among 370,000 | AID 720702, 2013;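 active = inhibition above the mean of all tested compounds plus 3 SD, set per campaign, cut at about 25% in these data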;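 note: 0% = DMSO with enzyme and 100% = buffer with substrate but no TDP2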
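Evaluation: % inhibition relative to enzyme-containing and enzyme-free wells. Material: recombinant human TDP2. Benchmarks: enzyme-free and DMSO wells. Timing: enzyme reaction with compound for 2 h at 37 °C. Compound dosing: 12.8 µM only. Measured by: p-Nitrophenol epi absorbance. Reagent: T5PNP substrate at 5 mM, a TopII-DNA adduct mimic. Replication: single well per compound.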
Apaf1 inhib: inhibitors of human Apaf-1 apoptosome, primary screen, biochemical, DEVD-Rh110 fluorescence, uHTS. Apoptotic protease-activating factor 1 (Homo sapiens), O14727. reconstituted apoptosome caspase-3 activity. inhibition, % at 20 µM. hit rate 0.71% among 330,000. AID 489030, 2010; active = inhibition of at least 40% at 20 µM;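 note: plate controls were DMSO wells for no effect and DEVD-CHO caspase inhibitor wells for full effect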
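Material: reconstituted apoptosome with Apaf-1, cytochrome c, caspase-9, procaspase-3, dATP; medium: pH 7.5 Hepes buffer with CHAPS, BSA, DTT; also added: cytochrome c and DEVD-Rh110 substrate; timing: 30 min plus 50 min, RT; signal: Rh110 fluorescence intensity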
GSTO1 counter: inhibitors of recombinant GSTO1, primary screen, counter-screen for RBBP9 inhibitor project, biochemical, fluorescence polarization; Glutathione S-transferase omega-1 (Homo sapiens), P78417; activity-based probe fluorescence polarization; inhibition, % at 5.96 µM; hit rate 1.1% among 300,000;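 active = inhibition above the campaign mean inhibition plus 3 SD, cut at about 35% in these data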;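 note: 0% = GSTO1-1 with DMSO and 100% = wells lacking GSTO1-1 enzyme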
Target sequence (P78417 whole entry, looked up): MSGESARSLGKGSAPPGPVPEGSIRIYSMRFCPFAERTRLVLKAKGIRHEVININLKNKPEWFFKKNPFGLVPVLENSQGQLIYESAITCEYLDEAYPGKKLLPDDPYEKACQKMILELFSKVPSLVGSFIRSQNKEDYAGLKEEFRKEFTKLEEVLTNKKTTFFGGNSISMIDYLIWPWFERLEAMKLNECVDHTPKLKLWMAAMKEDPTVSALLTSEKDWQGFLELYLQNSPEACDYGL
PAD4 confirm: human PAD4 inhibitors, confirmation, biochemical, fluorescence polarization; shares compounds with PAD4 inh; recombinant PAD4, RCA probe fluorescence polarization; hit rate 28% among 1,200; inhibition, % at 6.36 µM;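 active = mean inhibition across replicates above the hit cutoff set by the earlier primary screen, cut at about 15% in these data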;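 note: inhibitors block active-site labeling by the probe so polarization falls; 0% = PAD4 with probe and DMSO and 100% = probe without PAD4 enzyme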
* marks the source's active call; other numbers are inactive results; . = no result given; + = active, no number. Shown are actives, neighbours in structure and some others; about 1.8% of the full set was active somewhere.

SMILES | Fh CTSL1 inh | PAD4 inh | TDP2 inh | Apaf1 inhib | GSTO1 counter | PAD4 confirm
O=C1c2ccccc2C(=O)C12OC2c1ccc(Cl)cc1Cl (stereo not given) | -0.9 | 35.8* | 4.6 | . | 25.1 | 39.6*
Cc1cc(C)cc(NC(=S)/C(=C(\[O-])c2ccc(Cl)s2)[n+]2cccc(C)c2)c1 | 0.8 | 90.0* | -13.3 | -14.0 | -2.5 | -4.5
Cc1cc(C(=O)CSc2nc(N)cc(N)n2)c(C)n1C1CC1 | 0.3 | 15.7* | -3.4 | 14.7 | 18.0 | 7.7
CCCCN1CN2Cc3ccccc3C2CS1(=O)=O (stereo not given) | . | . | 4.1 | . | . | .
Cc1cc(C(=O)CSc2nnc(N)s2)c(C)n1C1CC1 | -5.4 | -2.7 | 3.4 | 0.7 | 5.8 | .
CCCCN1CC(COCc2ccccc2)Oc2cccc(NCc3cc(OC)c(OC)c(OC)c3)c2S1(=O)=O (stereo not given) | . | . | 6.9 | . | . | .
Nc1ccccc1C(=O)NC1CCCNC1=O (stereo not given) | -1.1 | 28.8* | -8.9 | -17.1 | 3.5 | 1.1
CCOC(=O)c1c(C)[nH]c(C2=NNC(=NC3CC3)SC2)c1C | 11.8 | 16.6* | . | 3.0 | 11.0 | 11.8
N#CCN(CC#N)C(=O)C1c2ccccc2Oc2ccccc21 | -1.0 | 55.6* | 7.0 | -3.5 | 19.4 | 2.5
C=CCN1C(=O)[C@@H](CC(=O)NCc2ccc(C)o2)[C@]2(C(=O)OCC)CCCCC/C=C/12 | . | . | -1.1 | . | . | .
Cc1ccc(S(=O)(=O)/N=C(/Sc2ccccc2C(=O)O)c2ccccc2)cc1 | -1.7 | 17.6* | 1.0 | 3.2 | 4.8 | 24.7*
CCN1/C(=C/C=C/c2oc3ccc(-c4ccccc4)cc3[n+]2CC)Oc2ccc(-c3ccccc3)cc21 | -1.4 | 62.8* | -9.1 | 20.8 | -67.8 | 45.0*
CCN(C(=O)C1CCN(c2ncccn2)CC1)c1ccccc1 | . | . | 9.2 | . | . | .
Cc1ccc(C2=NN=C(NC(=O)CSc3nncn3C)SC2)cc1 | 1.2 | 67.1* | -15.0 | 1.2 | 7.5 | 61.6*
CCCCNC(=O)NS(=O)(=O)c1ccc(NC(=O)CSc2nnc(-c3ccc(Cl)cc3)n2N)cc1 | . | . | 1.2 | . | . | .
C[C@@H]1ON(C)[C@H]2C[C@H]3c4[nH]c5cccc(-c6ccc7c(c6)OCO7)c5c4CCN3C(=O)[C@@H]12 | . | . | 0.9 | . | . | .
CCOC(=O)[C@]12CCCC=C1N(Cc1ccc(OC)cc1)C(=O)[C@@H]2CC(=O)NCC12CC3CC(CC(C3)C1)C2 | . | . | -10.3 | . | . | .
Cc1ccc(NS(=O)(=O)c2cccc(C(=O)N3CCN(c4ncccn4)CC3)c2)cc1 | . | 36.5* | 3.9 | 0.8 | . | 3.0
Cc1cc(O)ccc1N/C=C1\CCCC1=O | -1.8 | 41.5* | -10.4 | 23.5 | 28.9 | 0.4
Cn1c(=O)c(Nc2ccc(Cl)cc2)c2c3c(cccc31)C(=O)c1ccccc1-2 | 0.1 | 33.0* | 7.2 | 9.9 | 19.1 | 49.9*
CC(N=Cc1cc([N+](=O)[O-])ccc1O)c1ccccc1 (stereo not given) | 6.8 | -5.2 | -7.5 | 7.2 | 5.3 | .
Cc1ccccc1S(=O)(=O)N(C)C[C@@H]1OCc2cn(nn2)CCCC(=O)N([C@@H](C)CO)C[C@H]1C | . | . | 6.3 | . | . | .
CC1(C)Cc2c(c(-c3ccco3)[nH]c(=O)c2C#N)CS1 | 3.5 | 26.2* | 3.0 | 16.5 | 17.9 | 4.7
COc1cccc(CO[C@H]2C=C[C@@H](c3ccccc3)O[C@@H]2CO)c1 | . | . | 3.9 | . | . | .
O=C(N/N=C/c1ccc(OCc2ccccc2)cc1)c1ccncc1 | 11.3 | -4.5 | 3.6 | 8.3 | 0.3 | .
O=C(CCNC(=O)c1ccccc1)Nc1ccc(Cl)c(S(=O)(=O)N2CCCCC2)c1 | . | 18.8* | -3.1 | 10.9 | . | 0.4
Cc1ccc(CN2CCN(/N=C/c3ccc(C(=O)O)cc3)CC2)cc1 | -0.1 | 4.9 | -8.8 | 7.3 | 1.6 | .
O=C1c2cccc(O)c2C(=O)c2c(O)cc(CO)cc21 | -1.0 | 7.8 | . | 6.9 | 17.8 | .
